Data: ChEMBL document CHEMBL4257452, “A mini-library system to investigate non-essential residues of lipid-phosphatidylserine (PS) binding peptide-peptoid hybrid PPS1” (Medchemcomm, 2017)
Calls of active or inactive are those of the source. No cut-off for these calls is given here. Starred links: 1 amine or outer side, 2 acyl side, 3 side chain; linkers in the order of their positions; H or OH if unused. Positions of bridges follow the written chain, without caps; N, C: chain ends. Non-standard residues stand in square brackets, D forms with d. Residues, ends and D or L forms follow the SMILES beside them. Chains are numbered I, II in the order given. Gly(N-piperonyl) = O=C(O)CNCc1ccc2c(c1)OCO2; X5 = O=C(CN(c1ccc2c(c1)OCCO2)[*:1])[*:2]; N(4-MeOBn)Gly = COc1ccc(CNCC(=O)O)cc1; X11 = Nc1ccc(CN(CC(=O)[*:2])[*:1])cc1; X3 = CC(c1ccccc1)N(CC(=O)[*:2])[*:1]; X9 = O=C(CN(CCOc1ccccc1)[*:1])[*:2]; X8 = O=C(CN(CC1CCNCC1)[*:1])[*:2]; Nrpe = C[C@@H](NCC(=O)O)c1ccccc1; X10 = CCC(C)CN(CC(=O)[*:2])[*:1]

Experiments:
[1] = system: HCC4017; experiment: Cytotoxicity against human HCC4017 cells assessed as reduction in cell viability at 20 uM after 24 hrs by MTS assay; assay type: functional, cell-based
Procedure, shortened: (§1)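 HCC4017 cells (RPMI, 5% FBS) and HBEC-3KT normal lung cells (KSFM with recombinant human EGF and bovine pituitary extract) were plated at 10 000 cells/well in triplicate and left to adhere overnight. They were exposed to 1 or 20 μM compound for 24 h. MTS reagent was then added for 2 h and absorbance read at 490 nm. Viability is % of untreated control wells.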

[2] = system: HCC4017; experiment: Cytotoxicity against human HCC4017 cells assessed as reduction in cell viability at 1 uM after 24 hrs by MTS assay; assay type: functional, cell-based; procedure, shortened: as §1
[3] = Cytotoxicity against human HBEC3-KT cells assessed as reduction in cell viability at 1 uM after 24 hrs by MTS assay; assay type: cell-based; procedure, shortened: as §1
[4] = Cytotoxicity against human HBEC3-KT cells assessed as reduction in cell viability at 20 uM after 24 hrs by MTS assay; assay type: cell-based; procedure, shortened: as §1

Row | SMILES | Activity [1] | Activity [2] | Activity [3] | Activity [4]
1 | COc1ccc(CN(CC(=O)N(CC(=O)N[C@@H](CCCCN)C(=O)N[C@H](CCCCN)C(=O)N[C@@H](CCSC)C(=O)NCCCC[C@H](NC(=O)[C@H](CCSC)NC(=O)[C@@H](CCCCN)NC(=O)[C@H](CCCCN)NC(=O)CN(C(=O)CN(Cc2ccc(OC)cc2)C(=O)CN(C(=O)CN(Cc2ccc3c(c2)OCO3)C(=O)CN[C@H](C)c2ccccc2)[C@H](C)c2ccccc2)c2ccc3c(c2)OCCO3)C(N)=O)c2ccc3c(c2)OCCO3)C(=O)CN(C(=O)CN(Cc2ccc3c(c2)OCO3)C(=O)CN[C@H](C)c2ccccc2)[C@H](C)c2ccccc2)cc1 (I: H-[Nrpe][Gly(N-piperonyl)][Nrpe][N(4-MeOBn)Gly][X5]K[dK]MK-NH2 / II: H-[Nrpe][Gly(N-piperonyl)][Nrpe][N(4-MeOBn)Gly][X5]K[dK]M; amide I:9-II:C) | Active | inactive | Non-Toxic | Non-Toxic
2 | COc1ccc(CN(CC(=O)N(CC(=O)NC(CCCCN)C(=O)NC(CCCCN)C(=O)NC(CCSC)C(=O)NCCCCC(NC(=O)C(CCSC)NC(=O)C(CCCCN)NC(=O)C(CCCCN)NC(=O)CN(CC2CCNCC2)C(=O)CN(Cc2ccc(OC)cc2)C(=O)CN(C(=O)CN(Cc2ccc3c(c2)OCO3)C(=O)CNC(C)c2ccccc2)C(C)c2ccccc2)C(N)=O)CC2CCNCC2)C(=O)CN(C(=O)CN(Cc2ccc3c(c2)OCO3)C(=O)CNC(C)c2ccccc2)C(C)c2ccccc2)cc1 (stereo not drawn) (I: H-[X3][Gly(N-piperonyl)][X3][N(4-MeOBn)Gly][X8]KKMK-NH2 / II: H-[X3][Gly(N-piperonyl)][X3][N(4-MeOBn)Gly][X8]KKM; amide I:9-II:C; configuration not given here) | Active |  |  | 
3 | COc1ccc(CN(CC(=O)N(CCOc2ccccc2)CC(=O)NC(CCCCN)C(=O)NC(CCCCN)C(=O)NC(CCSC)C(=O)NCCCCC(NC(=O)C(CCSC)NC(=O)C(CCCCN)NC(=O)C(CCCCN)NC(=O)CN(CCOc2ccccc2)C(=O)CN(Cc2ccc(OC)cc2)C(=O)CN(C(=O)CN(Cc2ccc3c(c2)OCO3)C(=O)CNC(C)c2ccccc2)C(C)c2ccccc2)C(N)=O)C(=O)CN(C(=O)CN(Cc2ccc3c(c2)OCO3)C(=O)CNC(C)c2ccccc2)C(C)c2ccccc2)cc1 (stereo not drawn) (I: H-[X3][Gly(N-piperonyl)][X3][N(4-MeOBn)Gly][X9]KKMK-NH2 / II: H-[X3][Gly(N-piperonyl)][X3][N(4-MeOBn)Gly][X9]KKM; amide I:9-II:C; configuration not given here) | Active |  |  | 
4 | CCC(C)CN(CC(=O)NC(CCCCN)C(=O)NC(CCCCN)C(=O)NC(CCSC)C(=O)NCCCCC(NC(=O)C(CCSC)NC(=O)C(CCCCN)NC(=O)C(CCCCN)NC(=O)CN(CC(C)CC)C(=O)CN(Cc1ccc(OC)cc1)C(=O)CN(C(=O)CN(Cc1ccc2c(c1)OCO2)C(=O)CNC(C)c1ccccc1)C(C)c1ccccc1)C(N)=O)C(=O)CN(Cc1ccc(OC)cc1)C(=O)CN(C(=O)CN(Cc1ccc2c(c1)OCO2)C(=O)CNC(C)c1ccccc1)C(C)c1ccccc1 (stereo not drawn) (I: H-[X3][Gly(N-piperonyl)][X3][N(4-MeOBn)Gly][X10]KKMK-NH2 / II: H-[X3][Gly(N-piperonyl)][X3][N(4-MeOBn)Gly][X10]KKM; amide I:9-II:C; configuration not given here) | Active |  |  | 
5 | COc1ccc(CN(CC(=O)N(CC(=O)NC(CCCCN)C(=O)NC(CCCCN)C(=O)NC(CCSC)C(=O)NCCCCC(NC(=O)C(CCSC)NC(=O)C(CCCCN)NC(=O)C(CCCCN)NC(=O)CN(Cc2ccc(N)cc2)C(=O)CN(Cc2ccc(OC)cc2)C(=O)CN(C(=O)CN(Cc2ccc3c(c2)OCO3)C(=O)CNC(C)c2ccccc2)C(C)c2ccccc2)C(N)=O)Cc2ccc(N)cc2)C(=O)CN(C(=O)CN(Cc2ccc3c(c2)OCO3)C(=O)CNC(C)c2ccccc2)C(C)c2ccccc2)cc1 (stereo not drawn) (I: H-[X3][Gly(N-piperonyl)][X3][N(4-MeOBn)Gly][X11]KKMK-NH2 / II: H-[X3][Gly(N-piperonyl)][X3][N(4-MeOBn)Gly][X11]KKM; amide I:9-II:C; configuration not given here) | Active |  |  | 
